High-throughput results from PubChem BioAssay.
Only some compounds are listed: those with a hit (about 2.7% of all), similar ones and a draw of the others.
SIAE primary = human SIAE inhibitors, primary screen, biochemical, fluorescence polarization, FP-Rh probe, 1536-well HTS. Sialate O-acetylesterase (Homo sapiens), Q9HAT2. inhibition, % at 9.66 µM. hit rate 0.69% among 370,000. SIAE FP-Rh probe binding;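 active means inhibition above a cutoff: mean of compounds within the control limits plus 3 SD of those, cut at about 17% in these data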;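 further: 0% = plate median of compound wells and 100% = probe without SIAE protein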
ABHD4 inh = ABHD4 inhibitors, primary screen, biochemical, fluorescence polarization, mouse. (Lyso)-N-acylphosphatidylethanolamine lipase (Mus musculus), Q8VD66. purified mABHD4, FP-Rh probe fluorescence polarization. inhibition, % at 8.92 µM. hit rate 0.54% among 370,000. AID 720543, 2013;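 active means inhibition exceeding the mean over every tested compound plus 3 SD, cut at about 30% in these data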;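 further: 0% = plate median of compound wells and 100% = S159A mutant with DMSO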
Target sequence (Q8VD66 whole entry, looked up): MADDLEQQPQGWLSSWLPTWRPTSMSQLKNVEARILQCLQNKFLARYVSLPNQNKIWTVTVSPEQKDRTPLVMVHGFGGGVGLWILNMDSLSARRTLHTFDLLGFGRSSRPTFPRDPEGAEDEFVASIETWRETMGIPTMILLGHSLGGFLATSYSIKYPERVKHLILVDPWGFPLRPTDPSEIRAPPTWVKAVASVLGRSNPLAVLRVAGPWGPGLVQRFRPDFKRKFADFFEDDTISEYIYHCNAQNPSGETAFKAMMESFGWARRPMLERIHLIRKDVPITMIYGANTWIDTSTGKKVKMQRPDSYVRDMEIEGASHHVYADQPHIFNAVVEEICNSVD
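Test system: mouse ABHD4 enzyme, wild type. Reagent: FP-Rh fluorescent activity-based probe, added after compound pre-incubation. Timing: pre-incubation 45 min, probe exposure 60 min, at 25 °C. Technique: FP readout, ex 525 nm / em 598 nm. Benchmarks: high control S159A mutant with DMSO, low control median of compound wells.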
PRMT1 FP inh = PRMT1 methyltransferase inhibitors, primary screen, biochemical, fluorescence polarization | Protein arginine N-methyltransferase 1 (Homo sapiens), Q99873 | recombinant PRMT1, activity-based probe fluorescence polarization | inhibition, % at 2.79 µM | hit rate 1.3% among 370,000;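 active means inhibition above about 21% made by adding two undisclosed values, limit read from the data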
Target sequence (Q99873 whole entry, looked up): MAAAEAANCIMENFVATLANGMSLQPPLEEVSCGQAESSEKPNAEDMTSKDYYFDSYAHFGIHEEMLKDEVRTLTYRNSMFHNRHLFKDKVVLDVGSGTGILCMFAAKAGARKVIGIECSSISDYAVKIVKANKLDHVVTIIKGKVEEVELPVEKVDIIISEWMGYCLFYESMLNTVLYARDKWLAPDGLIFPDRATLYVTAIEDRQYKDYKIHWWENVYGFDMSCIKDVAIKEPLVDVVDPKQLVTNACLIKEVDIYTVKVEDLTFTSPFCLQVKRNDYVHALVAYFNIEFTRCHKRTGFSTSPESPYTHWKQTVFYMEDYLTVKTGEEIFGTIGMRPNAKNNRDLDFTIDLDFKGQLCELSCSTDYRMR
TCR CD3 inh = inhibitors of human TCR-CD3 interaction, primary screen, biochemical, fluorescence, TAMRA-labeled TCR probe; inhibition, % at 9.4 µM; AID 651800, 2012; T-cell receptor (TCR); hit rate 0.37% among 360,000; in the data active means inhibition above about 19%;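 further: recombinant mutant TCR 2C K166C tagged with TAMRA read by polarization; 0% = receptor in buffer alone and 100% = receptor with positive control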
HTRA1 inhibitor = HTRA1 serine protease inhibitors, primary screen, biochemical, fluorescence polarization, HTS; Q92743; recombinant HTRA1, FP-rhodamine activity-based probe; inhibition, % at 5.96 µM; hit rate 0.5% among 340,000; in the data active means inhibition above about 36%;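 further: 0% = enzyme with DMSO and 100% = wells lacking enzyme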
ABHD4 confirm = ABHD4 inhibitors, retest, confirmation, biochemical, fluorescence polarization, mouse; AID 720658, 2013; inhibition, % at 8.92 µM; purified mABHD4, FP-Rh probe fluorescence polarization; shares compounds with ABHD4 inh; hit rate 55% among 1,800;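 active means mean inhibition across replicates above the hit cutoff set in the primary screen, cut at about 30% in these data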;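 further: 0% = wild-type ABHD4 with DMSO and 100% = catalytically dead S159A mutant with DMSO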
The depositor's hits bear a star; x = no result shown.

SMILES | SIAE primary | ABHD4 inh | PRMT1 FP inh | TCR CD3 inh | HTRA1 inhibitor | ABHD4 confirm
O=C(O)c1cc(N/N=C/C=C/c2ccccc2[N+](=O)[O-])ccc1Cl | 3.9 | 30.1* | 1.6 | 0.5 | 10.2 | 35.8*
CCCCNC(=O)C[C@H]1C[C@@]2(C(=O)OC)C(=C[C@H](C(C)(C)C)O[C@@H]2C)N(CCc2ccc(OC)c(OC)c2)C1=O | 1.0 | 1.0 | 0.5 | x | x | x
Cc1ccc(S(=O)(=O)Nc2ccc3c(c2)C(=O)c2ccccc2-3)cc1 | -2.4 | -5.5 | -5.6 | 4.1 | x | x
COc1ccc2c(/C=N/Nc3ccc(C(=O)O)cc3)c[nH]c2c1 | -5.2 | 50.0* | 1.4 | 5.2 | 3.2 | 35.6*
CCOc1cc(-c2cn(S(=O)(=O)c3cccc4nsnc34)nc2N)cc(OCC)c1OCC | 4.5 | 31.4* | 0.8 | 0.1 | -3.6 | 50.6*
CCCc1ccc(-c2cc(NC(=O)Cc3c[nH]c4ccccc34)ccc2Nc2cccnc2)cc1 | 10.7 | 41.8* | 0.2 | 8.5 | x | 38.9*
Cc1cc(C)nc(OC(C(=O)O)C(OCCc2ccccc2)(c2ccc(F)cc2)c2ccc(F)cc2)n1 (stereo not given) | 0.0 | 39.9* | 3.5 | -4.4 | -9.9 | 42.6*
Cc1cccc(CSc2nnc(-c3ccccn3)n2N)c1 | -6.6 | 35.8* | -1.0 | 4.0 | 0.1 | 10.8
COc1ccccc1C=CC(=O)C=Cc1ccccc1OC | -7.0 | -6.7 | 3.6 | 1.3 | -33.2 | x
CC(C)(C)c1ccc(-c2cc(NC(=O)Cc3c[nH]c4ccccc34)ccc2Nc2cccnc2)cc1 | 10.8 | 40.7* | 4.7 | -3.9 | x | 54.6*
Cc1ccc2c(c1)C(c1ccccc1)N(C(=O)c1ccc(Br)cc1)CC(=O)N2 (stereo not given) | -0.4 | -5.3 | 5.7 | -1.2 | -10.3 | x
CCOc1ccc2[nH]c3c(NCCC(C)C)ncnc3c2c1 | 10.9 | 38.9* | -6.2 | -5.0 | 7.3 | 39.0*
Cc1ccc(C)c2c1c1ccccc1n2C | -0.1 | -6.3 | 0.5 | 3.1 | -0.5 | x
Cc1ccc(-c2nnc(SCC(=O)c3ccc(O)c(O)c3)n2-c2ccc(Cl)cc2)cc1 | 0.6 | 14.4 | 1.9 | x | x | x
CC1CC(C)C(=O)C(C(CC2CC(=O)NC(=O)C2)OC(=O)CC(=O)c2ccccc2)C1 (stereo not given) | 0.0 | 60.0* | -0.8 | 1.2 | 2.1 | 15.1
CCOC(=O)C=Nc1c(N)n(C)c(=O)n(C)c1=O | -0.1 | 0.4 | 5.2 | -3.5 | -8.6 | x
COc1ccc2nc(Nc3nc(C)c(C(C)=O)s3)sc2c1 | 5.1 | 35.1* | 0.6 | 1.2 | 14.9 | 54.1*
COc1ccc2nc3cc(Cl)ccc3c(Nc3cc(CN4CCCC4)c(O)c(CN4CCCC4)c3)c2n1 | 15.0 | 37.0* | 1.8 | 6.7 | x | 30.6*
CCc1ccc(C2C(C#N)=C(N)Oc3cc(N)ccc32)cc1 (stereo not given) | 10.6 | 27.5 | 6.1 | 1.8 | 3.9 | x
CCOc1ccc(-c2cc(C(=O)Nc3cc(OC)c(OC)c(OC)c3)[nH]n2)c(C)c1 | 2.5 | -0.6 | -0.6 | 1.2 | x | x
CCOc1ccc(S(=O)(=O)N2CCN(C(=O)CCOc3ccccc3C)CC2)cc1 | -0.1 | 1.1 | 3.4 | 0.9 | -3.7 | x
Cc1cccc(OCCC(=O)Nc2ccc(N3CCOCC3)cc2N2CCOCC2)c1 | -2.5 | 34.5* | -0.3 | -0.8 | 1.5 | -16.0
O=C(c1ccco1)N1N=C(c2ccccc2O)CC1c1cccs1 (stereo not given) | -0.1 | -27.4 | -4.6 | 6.0 | -25.3 | x
O=C(COc1ccc(F)c(Cl)c1)Nc1ccc(N2CCOCC2)cc1 | 4.0 | 3.7 | -2.2 | -1.6 | 5.0 | x
Nc1c(C(=O)c2ccc(Cl)cc2)sc2nsc(SCCN3CCOCC3)c12 | 7.2 | 0.4 | -0.4 | -4.1 | 2.2 | x
SMILES | SIAE primary | ABHD4 inh | PRMT1 FP inh | TCR CD3 inh | HTRA1 inhibitor | ABHD4 confirm
Clc1cccc(-c2ccc(-c3nc4ccccn4c3NCc3ccccc3)cc2)c1 | 10.0 | 37.2* | 2.0 | 0.5 | -12.9 | 33.3*
Cc1nnc(Nc2ccc(O)cc2)[nH]c1=O | 2.3 | 43.2* | 4.0 | -5.8 | 8.9 | 24.5
Cc1cccc(Nc2nc(NCc3ccco3)c3ccccc3n2)c1 | 22.6* | 39.3* | 2.2 | 6.0 | -25.2 | 46.0*
Cc1ccccc1N=Nc1c(N)[nH]n(-c2ccccc2)c1=O | 8.8 | 33.9* | -1.1 | x | x | 43.4*
O=[N+]([O-])c1ccc(N2CCSCC2)cc1 | -7.3 | 0.0 | 1.2 | 1.4 | 4.7 | x
Nc1ncnc2c1ncn2[C@@H]1O[C@H](C(=O)NCc2ccc(OC(F)(F)F)cc2)[C@@H](O)[C@H]1O | 9.9 | 2.0 | 2.8 | -3.0 | x | x
O=C(N/N=C/c1ccncc1)c1cc2ccccc2cc1O | 10.1 | 42.6* | -0.8 | -1.9 | 22.0 | 8.1
CCOC(=O)c1c(C)n(C)c2cc(Br)c(O)c(O)c12 | 12.5 | 30.1* | 14.3 | -4.2 | 9.1 | 5.1
COc1ccc(C2CC(c3c(O)cc(C)oc3=O)=NCCS2)c(OC)c1 (stereo not given) | x | x | x | x | -1.8 | x
O=C1CC(N2CCOCC2)C(=O)N1c1cccc(Cl)c1 (stereo not given) | -0.6 | 5.0 | 9.6 | 3.9 | -5.1 | x
COc1cc(NC(=O)c2cccs2)c(OC)cc1NC(=O)c1cccs1 | x | x | x | x | -0.2 | x
Nc1sc2c(c1C(=O)NCCc1ccccc1)CCCC2 | 12.7 | 37.0* | 35.5* | 3.9 | x | 4.3
O=C(Nc1cccc(Cl)c1)c1cc(N=Nc2ccc([N+](=O)[O-])cc2Cl)ccc1O | 22.2* | 33.2* | -1.4 | -8.1 | 15.7 | 70.5*
CNc1nc(N)c([N+](=O)[O-])c(Nc2cccc(Br)c2)n1 | 1.3 | 5.2 | -1.5 | x | x | x
CC(C)Cc1ccccc1S(N)(=O)=O | 4.9 | -0.9 | -5.7 | -4.9 | 3.8 | x
CCOc1ccc(N2C(=O)CC(SCc3nc4ccccc4[nH]3)C2=O)cc1 (stereo not given) | -3.0 | 4.2 | 14.6 | 2.4 | -0.7 | x
CCOc1cc(S(=O)(=O)n2cc(-c3ccc(F)cc3)c(N)n2)cc(OCC)c1OCC | -2.3 | 48.5* | 0.0 | 6.6 | -35.9 | 65.5*
CCN(CC)S(=O)(=O)c1ccc(N2CCCCC2)c(NC(=O)C2CSC3(C)CCC(=O)N23)c1 (stereo not given) | 2.5 | 39.9* | 2.5 | -0.5 | -9.1 | 36.4*
COc1ccc2ccccc2c1/C=N/Nc1ccc(Cl)c(C(=O)O)c1 | 14.3 | 36.7* | 2.1 | 9.8 | 6.8 | 52.1*
CCC(C)COC(c1ccccc1)(c1ccccc1)C(Oc1nc(C)cc(C)n1)C(=O)O (stereo not given) | -1.2 | 30.7* | -0.3 | 1.6 | -2.9 | 35.4*
Cc1cc([N+](=O)[O-])ccc1N=Nc1c(N)[nH]n(-c2ccccc2)c1=O | 9.0 | 29.9* | 1.4 | 8.3 | 3.2 | 40.8*
CC(=O)c1ccc(S(=O)(=O)NCC(=O)Nc2nc3ccccc3[nH]2)cc1 | -11.4 | 8.0 | 4.0 | 7.6 | 5.3 | x
